Source: ChEMBL document CHEMBL4706601, “The endocannabinoid system dual-target ligand N-cycloheptyl-1,2-dihydro-5-bromo-1-(4-fluorobenzyl)-6-methyl-2-oxo-pyridine-3-carboxamide improves disease severity in a mouse model of multiple sclerosis” (Eur J Med Chem, 2020)
pEC50, pIC50, pKi: −log10 of the molar value. Calls of active or inactive are those of the source. The rule behind the calls is not given here.

Experiments:
[1] = biological target: T1, Monoacylglycerol lipase ABHD6 (Homo sapiens, UniProt Q9BV23); assay: Inhibition of human ABHD6 expressed in HEK293 cells using 2-OG as substrate preincubated for 30 mins followed by substrate addition and measured after 5 mins by liquid scintillation spectroscopy; type: cell-based
T1 sequence (Q9BV23 whole entry): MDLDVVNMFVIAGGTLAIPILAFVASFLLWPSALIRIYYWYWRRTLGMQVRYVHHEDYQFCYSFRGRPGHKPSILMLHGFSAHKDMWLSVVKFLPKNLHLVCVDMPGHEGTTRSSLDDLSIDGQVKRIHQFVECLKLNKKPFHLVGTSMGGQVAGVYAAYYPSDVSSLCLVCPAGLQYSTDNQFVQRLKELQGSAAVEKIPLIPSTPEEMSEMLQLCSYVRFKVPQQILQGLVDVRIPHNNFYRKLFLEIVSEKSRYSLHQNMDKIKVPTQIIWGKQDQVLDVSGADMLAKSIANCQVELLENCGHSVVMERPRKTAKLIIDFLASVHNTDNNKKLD
Summary of the method: (§1)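 Homogenates (40 µg) from HEK293 stably expressing hABHD6 or hABHD12 pre-incubated with compound 30 min at 37 °C in […], 0.1% BSA, pH 7.6; then 10 μM 2-OG for 5 min at 37 °C. Aqueous phase tritium counted after CHCl3:MeOH stop; no-enzyme blanks and non-transfected HEK293 hydrolysis subtracted. Controls WWL70 10 μM, THL 20 μM.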

[2] = biological target: T2, Lysophosphatidylserine lipase ABHD12 (Homo sapiens, UniProt Q8N2K0); assay: Inhibition of human ABHD12 expressed in HEK293 cells using 2-OG as substrate preincubated for 30 mins followed by substrate addition and measured after 5 mins by liquid scintillation spectroscopy; type: cell-based; summary of the method: as §1
T2 sequence (Q8N2K0 whole entry): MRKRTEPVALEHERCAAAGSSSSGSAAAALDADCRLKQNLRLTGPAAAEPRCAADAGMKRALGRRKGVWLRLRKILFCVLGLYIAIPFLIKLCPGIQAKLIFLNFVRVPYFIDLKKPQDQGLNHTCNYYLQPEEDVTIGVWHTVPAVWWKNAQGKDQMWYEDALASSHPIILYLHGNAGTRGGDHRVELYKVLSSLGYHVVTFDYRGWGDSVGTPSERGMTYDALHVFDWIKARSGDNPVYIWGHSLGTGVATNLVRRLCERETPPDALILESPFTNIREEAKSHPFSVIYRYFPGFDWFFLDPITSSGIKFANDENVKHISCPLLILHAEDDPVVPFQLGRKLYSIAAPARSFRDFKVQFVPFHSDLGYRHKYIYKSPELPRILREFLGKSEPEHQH

Cannabinoid receptor 2 [3] = biological target: T3, Cannabinoid receptor 2 (Homo sapiens, UniProt P34972); assay: Displacement of [3H]CP55940 from recombinant human CB2R expressed in CHO cell membranes incubated for 90 mins; set-up: species or system Membrane
[4] = biological target: T4, Fatty-acid amide hydrolase 1 (Homo sapiens, UniProt O00519); assay: Inhibition of FAAH in human U937 cells using [ethanolamine-1-3H]AEA as substrate preincubated for 15 mins followed by substrate addition and measured after 15 mins by liquid scintillation spectroscopy; type: cell-based, U-937
T4 sequence (O00519 whole entry): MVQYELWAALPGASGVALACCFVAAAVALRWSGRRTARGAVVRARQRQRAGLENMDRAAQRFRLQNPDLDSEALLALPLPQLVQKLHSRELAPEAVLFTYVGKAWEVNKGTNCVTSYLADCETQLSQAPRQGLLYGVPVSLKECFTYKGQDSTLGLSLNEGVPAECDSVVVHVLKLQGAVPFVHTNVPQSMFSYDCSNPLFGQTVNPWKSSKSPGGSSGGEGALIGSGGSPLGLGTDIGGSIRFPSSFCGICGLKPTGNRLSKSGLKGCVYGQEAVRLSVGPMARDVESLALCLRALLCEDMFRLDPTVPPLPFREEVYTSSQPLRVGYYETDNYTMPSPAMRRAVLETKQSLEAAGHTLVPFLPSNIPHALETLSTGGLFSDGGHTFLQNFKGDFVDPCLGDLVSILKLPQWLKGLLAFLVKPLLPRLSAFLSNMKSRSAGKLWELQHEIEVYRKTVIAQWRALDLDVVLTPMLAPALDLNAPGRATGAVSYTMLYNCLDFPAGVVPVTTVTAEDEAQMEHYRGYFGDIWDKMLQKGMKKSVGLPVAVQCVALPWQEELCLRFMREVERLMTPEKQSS
Summary of the method: (§2)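 Intact U937 cells, 10^6 per condition, pre-incubated with compound 15 min at 37 °C with shaking (screen at 10 μM; full curves for hits). Substrate: 1 μM AEA with 1 nM [3H]AEA (FAAH) or 10 μM 2-OG with 5 nM [3H]2-OG (MAGL), 15 min at 37 °C. Stopped with CHCl3:MeOH 1:1, aqueous tritium counted; mean ± SD, ≥3 experiments in triplicate.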

Cannabinoid receptor 1 [5] = biological target: T5, Cannabinoid receptor 1 (Homo sapiens, UniProt P21554); assay: Displacement of [3H]CP55940 from recombinant human CB1R expressed in CHO cell membranes incubated for 90 mins; set-up: species or system Membrane
Monoglyceride lipase = biological target: T6, Monoglyceride lipase (Homo sapiens, UniProt Q99685); assay: Inhibition of MAGL in human U937 cells using [glycerol-1,2,3-3H]2-OG as substrate preincubated for 15 mins followed by substrate addition and measured after 15 mins by liquid scintillation spectroscopy; type: cell-based, U-937; summary of the method: as §2
T6 sequence (Q99685 whole entry): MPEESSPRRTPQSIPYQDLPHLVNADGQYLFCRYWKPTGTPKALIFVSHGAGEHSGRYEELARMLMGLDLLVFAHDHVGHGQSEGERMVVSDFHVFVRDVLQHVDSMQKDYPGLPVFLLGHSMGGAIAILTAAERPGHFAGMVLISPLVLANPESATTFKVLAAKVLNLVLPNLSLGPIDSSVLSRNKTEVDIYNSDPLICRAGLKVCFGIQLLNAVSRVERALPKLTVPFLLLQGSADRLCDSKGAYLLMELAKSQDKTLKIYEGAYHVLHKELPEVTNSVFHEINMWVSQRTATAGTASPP

Cannabinoid receptor 2 [6] = biological target: T3, Cannabinoid receptor 2; assay: Agonist activity at human CB2R expressed in CHO cell membranes after 90 mins by [35S]GTPgammaS assay; type: functional, Membrane
Summary of the method: (§3)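 In-house CHO membranes expressing hCB1 or hCB2 (10 µg) in 50 mM Tris-HCl, 3 mM MgCl2, 0.2 mM EDTA, 100 mM NaCl, 0.5% fatty-acid-free BSA, pH 7.4, with 10 μM GDP and 0.1 nM [35S]GTPγS. Incubated 90 min at 30 °C; antagonist pre-incubated 30 min. Nonspecific binding with 10 μM GTPγS; bound label by filtration and counting; ≥3 experiments in triplicate.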

Cannabinoid receptor 1 [7] = biological target: T5, Cannabinoid receptor 1; assay: Agonist activity at human CB1R expressed in CHO cell membranes after 90 mins by [35S]GTPgammaS assay; type: functional, Membrane; summary of the method: as §3
[8] = biological target: Cannabinoid receptor 2 (Mus musculus) (UniProt P47936); assay: Agonist activity at CB2R in LPS induced mouse BV2 cells assessed as decrease in IL-1beta secretion at 10 uM preincubated for 30 mins followed by LPS stimulation for 4 hrs by ELISA; type: cell-based; details: BV-2, filed as agonist, time 270.0 min
Summary of the method: (§4)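 BV-2 murine microglia grown in high-glucose DMEM with 10% FBS. Treatments in FBS-free medium: test agonist 10 μM for 30 min, then LPS 5 μg/ml for 4 h; SR144528 10 μM given 15 min before agonist. DMSO ≤0.1% final. Medium spun 10 min at 1000×g; IL-1β, IL-6, IL-10 quantified by ELISA; three independent experiments in duplicate.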

[9] = biological target: Cannabinoid receptor 2 (Mus musculus) (UniProt P47936); assay: Agonist activity at CB2R in LPS induced mouse BV2 cells assessed as decrease in IL6 secretion at 10 uM preincubated for 30 mins followed by LPS stimulation for 4 hrs by ELISA; type: cell-based; details: BV-2, filed as agonist, time 270.0 min; summary of the method: as §4
[10] = biological target: Cannabinoid receptor 2 (Mus musculus) (UniProt P47936); assay: Agonist activity at CB2R in LPS induced mouse BV2 cells assessed as increase in IL-10 secretion at 10 uM preincubated for 30 mins followed by LPS stimulation for 4 hrs by ELISA; type: cell-based; details: BV-2, filed as agonist, time 270.0 min; summary of the method: as §4
Homo sapiens = organism: Homo sapiens; assay: Selectivity index, ratio of Ki for human CB1R expressed in CHO cell membranes to Ki for human CB2R expressed in CHO cell membranes; type: cell-based

Chain of Cannabinoid receptor 2 (Mus musculus) (P47936 whole entry): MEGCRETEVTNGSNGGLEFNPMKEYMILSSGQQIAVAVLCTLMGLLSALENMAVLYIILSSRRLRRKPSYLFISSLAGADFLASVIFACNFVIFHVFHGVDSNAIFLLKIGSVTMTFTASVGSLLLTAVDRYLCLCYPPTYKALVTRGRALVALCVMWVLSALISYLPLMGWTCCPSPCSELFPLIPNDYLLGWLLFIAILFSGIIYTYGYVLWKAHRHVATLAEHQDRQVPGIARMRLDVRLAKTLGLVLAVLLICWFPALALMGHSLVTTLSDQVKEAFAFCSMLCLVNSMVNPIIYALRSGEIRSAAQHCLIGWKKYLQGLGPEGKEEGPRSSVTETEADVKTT
T5 sequence (P21554 whole entry): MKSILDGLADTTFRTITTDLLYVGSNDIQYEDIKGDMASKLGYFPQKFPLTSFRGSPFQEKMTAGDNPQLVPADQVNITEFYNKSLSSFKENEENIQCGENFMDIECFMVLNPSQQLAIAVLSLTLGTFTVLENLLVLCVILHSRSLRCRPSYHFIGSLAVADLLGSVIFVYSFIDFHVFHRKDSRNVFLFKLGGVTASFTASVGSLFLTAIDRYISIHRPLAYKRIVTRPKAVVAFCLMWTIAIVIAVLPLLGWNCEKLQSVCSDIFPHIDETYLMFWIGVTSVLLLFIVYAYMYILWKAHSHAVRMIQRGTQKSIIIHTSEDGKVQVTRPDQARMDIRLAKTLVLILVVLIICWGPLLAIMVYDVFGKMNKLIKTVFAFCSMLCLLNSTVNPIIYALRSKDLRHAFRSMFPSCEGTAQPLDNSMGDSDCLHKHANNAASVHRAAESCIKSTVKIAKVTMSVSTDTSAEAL
T3 sequence (P34972 whole entry): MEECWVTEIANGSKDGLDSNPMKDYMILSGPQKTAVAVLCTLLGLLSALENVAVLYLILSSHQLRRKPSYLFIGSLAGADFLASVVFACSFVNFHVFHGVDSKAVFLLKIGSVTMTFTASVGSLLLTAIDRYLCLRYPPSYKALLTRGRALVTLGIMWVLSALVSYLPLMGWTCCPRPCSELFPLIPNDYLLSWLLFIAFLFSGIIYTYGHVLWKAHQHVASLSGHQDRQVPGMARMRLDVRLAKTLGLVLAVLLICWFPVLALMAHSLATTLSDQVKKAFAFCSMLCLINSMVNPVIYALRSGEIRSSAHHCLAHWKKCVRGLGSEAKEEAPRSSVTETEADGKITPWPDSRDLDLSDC

Compound	pIC50 [1]	pIC50 [2]	pKi (Cannabinoid receptor 2 [3])	pIC50 [4]	pKi (Cannabinoid receptor 1 [5])	pIC50 (Monoglyceride lipase)	pEC50 (Cannabinoid receptor 2 [6])	pEC50 (Cannabinoid receptor 1 [7])	Activity [8]	Activity [9]	Activity [10]	Ratio Ki (Homo sapiens)
Cc1c(Br)cc(C(=O)NC2CCNCC2)c(=O)n1Cc1ccc(F)cc1	< 5.00	< 5.00	< 5.00	< 5.00	< 5.00	< 5.00						
Cc1ccc(C(=O)NC2CCCCCC2)c(=O)n1Cc1ccc(F)cc1	< 5.00	< 5.00	8.33	< 5.00	7.42	< 5.00	8.38	7.39				
Cc1nc(OCc2ccc(F)cc2)c(C(=O)NC2CCCCCC2)cc1-c1ccc(F)cc1	< 5.00	< 5.00	6.27	< 5.00	5.34	< 5.00						
CCCC(C)(C)c1ccc2c(c1)OC(C)(C)[C@@H]1CC=C(C)C[C@@H]21									Active	Active	Active	
Cc1c(F)cc(C(=O)NC2CCCCCC2)c(=O)n1Cc1ccc(F)cc1	< 5.00	< 5.00	8.24	< 5.00	8.31	< 5.00	7.61	7.36				0.86
Cc1nc(OCc2ccc(F)cc2)c(C(=O)NC2CCCCCC2)cc1Br	< 5.00	5.68	8.82	< 5.00	7.12	< 5.00	7.50	6.23				
